In ChEMBL document CHEMBL5058577, “EUbOPEN Chemogenomics Library 2 (Multiplex)” (2022):

System: Fibroblast
Test: Multiplex assay against human fibroblast
Format: toxicity, cell-based
In short: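 Compound was added to live cells that had been stained at seeding with Hoechst33342, BioTracker Green Microtubule Cytoskeleton Dye, MitoTracker Red and Annexin V Alexa Fluor 680, and imaging followed on a CQ1 microscope at 37°C and 5% CO2. CellPathfinder machine-learning gating divided cells into Hoechst high-intensity objects or normal cells, normal cells into healthy, pyknosed or fragmented nuclei, and pyknosed cells into mitotic or apoptotic. Tubulin, mitochondrial-mass and membrane-permeability phenotypes are per cents of healthy-nucleus cells.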

[1] = 12 h, 1 µM, compound concentration 1 uM, replicate 1
[2] = 12 h, 1 µM, compound concentration 1 uM, replicate 2
[3] = 12 h, 10 µM, compound concentration 10 uM, replicate 1
[4] = 12 h, 10 µM, compound concentration 10 uM, replicate 2
[5] = 24 h, 1 µM, compound concentration 1 uM, replicate 1
[6] = 24 h, 1 µM, compound concentration 1 uM, replicate 2
[7] = 24 h, 10 µM, compound concentration 10 uM, replicate 1
[8] = 24 h, 10 µM, compound concentration 10 uM, replicate 2
[9] = 48 h, 1 µM, compound concentration 1 uM, replicate 1
[10] = 48 h, 1 µM, compound concentration 1 uM, replicate 2
[11] = 48 h, 10 µM, compound concentration 10 uM, replicate 1
[12] = 48 h, 10 µM, compound concentration 10 uM, replicate 2

CN(C)C/C=C/C(=O)Nc1ccc(C(=O)N2CCCC(Nc3ncc(Cl)c(-c4c[nH]c5ccccc45)n3)C2)cc1 (centres undefined)
Population Apoptotic (%) [1]: 48%
Population Fragmented Nuclei (%) [1]: 15%
Population Healthy Nuclei (%) [1]: 64%
Population Hoechst High Intensity Objects (%) [1]: 2%
Population Membrane Permeable-Phenotype (%) [1]: 2%
Population Mitochondria Different-Phenotype (%) [1]: 11%
Population Mitotic Cells (%) [1]: 51%
Population Normal (%) [1]: 97%
Population Pyknosed Nuclei (%) [1]: 19%
Population Tubulin-Different-Phenotype (%) [1]: 40%
Total Cell Count [1]: 152
Population Apoptotic (%) [2]: 46%
Population Fragmented Nuclei (%) [2]: 21%
Population Healthy Nuclei (%) [2]: 53%
Population Hoechst High Intensity Objects (%) [2]: 6%
Population Membrane Permeable-Phenotype (%) [2]: 3%
Population Mitochondria Different-Phenotype (%) [2]: 13%
Population Mitotic Cells (%) [2]: 53%
Population Normal (%) [2]: 93%
Population Pyknosed Nuclei (%) [2]: 25%
Total Cell Count [2]: 182
Population Apoptotic (%) [3]: 59%
Population Fragmented Nuclei (%) [3]: 18%
Population Healthy Nuclei (%) [3]: 53%
Population Hoechst High Intensity Objects (%) [3]: 4%
Population Membrane Permeable-Phenotype (%) [3]: 1%
Population Mitochondria Different-Phenotype (%) [3]: 37%
Population Mitotic Cells (%) [3]: 40%
Population Normal (%) [3]: 95%
Population Pyknosed Nuclei (%) [3]: 27%
Population Tubulin-Different-Phenotype (%) [3]: 77%
Total Cell Count [3]: 140
Population Apoptotic (%) [4]: 48%
Population Fragmented Nuclei (%) [4]: 23%
Population Healthy Nuclei (%) [4]: 41%
Population Hoechst High Intensity Objects (%) [4]: 8%
Population Membrane Permeable-Phenotype (%) [4]: 12%
Population Mitochondria Different-Phenotype (%) [4]: 19%
Population Mitotic Cells (%) [4]: 51%
Population Normal (%) [4]: 91%
Population Pyknosed Nuclei (%) [4]: 35%
Population Tubulin-Different-Phenotype (%) [4]: 58%
Total Cell Count [4]: 147
Population Apoptotic (%) [5]: 68%
Population Fragmented Nuclei (%) [5]: 25%
Population Healthy Nuclei (%) [5]: 48%
Population Hoechst High Intensity Objects (%) [5]: 7%
Population Membrane Permeable-Phenotype (%) [5]: 2%
Population Mitochondria Different-Phenotype (%) [5]: 7%
Population Mitotic Cells (%) [5]: 31%
Population Normal (%) [5]: 92%
Population Pyknosed Nuclei (%) [5]: 26%
Population Tubulin-Different-Phenotype (%) [5]: 40%
Total Cell Count [5]: 155
Population Apoptotic (%) [6]: 37%
Population Fragmented Nuclei (%) [6]: 26%
Population Healthy Nuclei (%) [6]: 49%
Population Membrane Permeable-Phenotype (%) [6]: 10%
Population Mitochondria Different-Phenotype (%) [6]: 10%
Population Mitotic Cells (%) [6]: 62%
Population Pyknosed Nuclei (%) [6]: 23%
Population Tubulin-Different-Phenotype (%) [6]: 54%
Total Cell Count [6]: 181
Population Apoptotic (%) [7]: 65%
Population Fragmented Nuclei (%) [7]: 13%
Population Healthy Nuclei (%) [7]: 49%
Population Hoechst High Intensity Objects (%) [7]: 2%
Population Membrane Permeable-Phenotype (%) [7]: 0%
Population Mitochondria Different-Phenotype (%) [7]: 52%
Population Mitotic Cells (%) [7]: 34%
Population Normal (%) [7]: 97%
Population Pyknosed Nuclei (%) [7]: 37%
Population Tubulin-Different-Phenotype (%) [7]: 84%
Total Cell Count [7]: 119
Population Apoptotic (%) [8]: 47%
Population Fragmented Nuclei (%) [8]: 30%
Population Healthy Nuclei (%) [8]: 42%
Population Hoechst High Intensity Objects (%) [8]: 6%
Population Membrane Permeable-Phenotype (%) [8]: 5%
Population Mitochondria Different-Phenotype (%) [8]: 35%
Population Mitotic Cells (%) [8]: 52%
Population Normal (%) [8]: 93%
Population Pyknosed Nuclei (%) [8]: 27%
Population Tubulin-Different-Phenotype (%) [8]: 72%
Total Cell Count [8]: 149
Population Apoptotic (%) [9]: 63%
Population Fragmented Nuclei (%) [9]: 33%
Population Healthy Nuclei (%) [9]: 36%
Population Hoechst High Intensity Objects (%) [9]: 10%
Population Membrane Permeable-Phenotype (%) [9]: 2%
Population Mitochondria Different-Phenotype (%) [9]: 20%
Population Mitotic Cells (%) [9]: 36%
Population Normal (%) [9]: 90%
Population Pyknosed Nuclei (%) [9]: 30%
Population Tubulin-Different-Phenotype (%) [9]: 48%
Total Cell Count [9]: 150
Population Apoptotic (%) [10]: 60%
Population Fragmented Nuclei (%) [10]: 35%
Population Healthy Nuclei (%) [10]: 40%
Population Hoechst High Intensity Objects (%) [10]: 8%
Population Membrane Permeable-Phenotype (%) [10]: 8%
Population Mitochondria Different-Phenotype (%) [10]: 25%
Population Mitotic Cells (%) [10]: 40%
Population Normal (%) [10]: 91%
Population Pyknosed Nuclei (%) [10]: 24%
Population Tubulin-Different-Phenotype (%) [10]: 68%
Total Cell Count [10]: 158
Population Apoptotic (%) [11]: 77%
Population Fragmented Nuclei (%) [11]: 28%
Population Healthy Nuclei (%) [11]: 20%
Population Hoechst High Intensity Objects (%) [11]: 14%
Population Membrane Permeable-Phenotype (%) [11]: 0%
Population Mitochondria Different-Phenotype (%) [11]: 55%
Population Mitotic Cells (%) [11]: 22%
Population Normal (%) [11]: 85%
Population Pyknosed Nuclei (%) [11]: 51%
Population Tubulin-Different-Phenotype (%) [11]: 66%
Total Cell Count [11]: 103
Population Apoptotic (%) [12]: 68%
Population Fragmented Nuclei (%) [12]: 27%
Population Healthy Nuclei (%) [12]: 41%
Population Hoechst High Intensity Objects (%) [12]: 13%
Population Membrane Permeable-Phenotype (%) [12]: 17%
Population Mitochondria Different-Phenotype (%) [12]: 29%
Population Mitotic Cells (%) [12]: 31%
Population Normal (%) [12]: 86%
Population Pyknosed Nuclei (%) [12]: 30%
Population Tubulin-Different-Phenotype (%) [12]: 80%
Total Cell Count [12]: 130
